From ChEMBL document CHEMBL1275486, “Kinetic characterization of VIM-7, a divergent member of the VIM metallo-beta-lactamase family” (Antimicrob Agents Chemother, 2008)

Columns and labels:
Details in all cases: 07-406
[1] = tested on: CC(=O)OCC1=C(C(=O)O)N2C(=O)[C@@H](NC(=O)Cc3cccs3)[C@H]2SC1; assay: (§1) Activity of Pseudomonas aeruginosa beta-lactamase VIM-7 by spectrophotometry
Method in brief: (§2)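 Recombinant enzyme was expressed in E. coli BL21(DE3) from pET-26b and purified from the periplasm to >99%, with concentration taken from A280. Hydrolysis was followed spectrophotometrically at 25°C in 50 mM sodium cacodylate pH 7.0 with 100 μM ZnCl2 and 0.1 mg/ml BSA. Km and kcat came from initial velocity versus substrate concentration. Some Km values were taken as competitive Ki against nitrocefin reporter.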

[2] = tested on: CC(C)(O/N=C(\C(=O)N[C@@H]1C(=O)N2C(C(=O)[O-])=C(C[n+]3ccccc3)CS[C@H]12)c1csc(N)n1)C(=O)O; assay: as §1; method in brief: as §2
[3] = tested on: CC1(C)S[C@@H]2[C@H](NC(=O)C(C(=O)O)c3ccccc3)C(=O)N2[C@H]1C(=O)O; assay: as §1; method in brief: as §2
[4] = tested on: CC1(C)S[C@@H]2[C@H](NC(=O)Cc3ccccc3)C(=O)N2[C@H]1C(=O)O; assay: as §1; method in brief: as §2
[5] = tested on: CC1(C)S[C@@H]2[C@H](NC(=O)[C@H](N)c3ccccc3)C(=O)N2[C@H]1C(=O)O; assay: as §1; method in brief: as §2
[6] = tested on: CC1(C)S[C@@H]2[C@H](NC(=O)[C@H](NC(=O)N3CCNC3=O)c3ccccc3)C(=O)N2[C@H]1C(=O)O; assay: as §1; method in brief: as §2
[7] = tested on: CC1(C)[C@H](C(=O)O)N2C(=O)C[C@H]2S1(=O)=O; assay: as §1; method in brief: as §2
[8] = tested on: CCN1CCN(C(=O)N[C@@H](C(=O)N[C@@H]2C(=O)N3[C@@H]2SC(C)(C)[C@@H]3C(=O)O)c2ccccc2)C(=O)C1=O; assay: as §1; method in brief: as §2
[9] = tested on: CO/N=C(\C(=O)N[C@@H]1C(=O)N2C(C(=O)O)=C(COC(C)=O)CS[C@H]12)c1csc(N)n1; assay: as §1; method in brief: as §2
[10] = tested on: CO/N=C(\C(=O)N[C@@H]1C(=O)N2C(C(=O)O)=C(COC(N)=O)CS[C@H]12)c1ccco1; assay: as §1; method in brief: as §2
[11] = tested on: CO/N=C(\C(=O)N[C@@H]1C(=O)N2C(C(=O)[O-])=C(C[N+]3(C)CCCC3)CS[C@H]12)c1csc(N)n1; assay: as §1; method in brief: as §2
[12] = tested on: CO[C@@]1(NC(=O)C(C(=O)O)c2ccc(O)cc2)C(=O)N2C(C(=O)O)=C(CSc3nnnn3C)CO[C@@H]21; assay: as §1; method in brief: as §2
[13] = tested on: CO[C@@]1(NC(=O)Cc2cccs2)C(=O)N2C(C(=O)O)=C(COC(N)=O)CS[C@@H]21; assay: as §1; method in brief: as §2
[14] = tested on: C[C@@H](O)[C@H]1C(=O)N2C(C(=O)O)=C(SCCNC=N)C[C@H]12; assay: as §1; method in brief: as §2
[15] = tested on: C[C@@H](O)[C@H]1C(=O)N2C(C(=O)O)=C(S[C@@H]3CN[C@H](C(=O)N(C)C)C3)[C@H](C)[C@H]12; assay: as §1; method in brief: as §2
[16] = tested on: C[C@@H](O)[C@H]1C(=O)N2C(C(=O)O)=C(S[C@@H]3CN[C@H](C(=O)Nc4cccc(C(=O)O)c4)C3)[C@H](C)[C@H]12; assay: as §1; method in brief: as §2
[17] = tested on: C[C@H]1[C@H](NC(=O)/C(=N\OC(C)(C)C(=O)O)c2csc(N)n2)C(=O)N1S(=O)(=O)O; assay: as §1; method in brief: as §2
[18] = tested on: C[C@]1(Cn2ccnn2)[C@H](C(=O)O)N2C(=O)C[C@H]2S1(=O)=O; assay: as §1; method in brief: as §2
[19] = tested on: Cc1onc(-c2ccccc2Cl)c1C(=O)N[C@@H]1C(=O)N2[C@@H]1SC(C)(C)[C@@H]2C(=O)O; assay: as §1; method in brief: as §2
[20] = tested on: O=C(Cc1cccs1)N[C@@H]1C(=O)N2C(C(=O)O)=C(/C=C/c3ccc([N+](=O)[O-])cc3[N+](=O)[O-])CS[C@H]12; assay: as §1; method in brief: as §2
[21] = tested on: O=C(Cc1cccs1)N[C@@H]1C(=O)N2C(C(=O)[O-])=C(C[n+]3ccccc3)CS[C@H]12; assay: as §1; method in brief: as §2
[22] = tested on: O=C(O)[C@H]1/C(=C/CO)O[C@@H]2CC(=O)N21; assay: as §1; method in brief: as §2
[23] = tested on: CC(=O)OCC1=C(C(=O)O)N2C(=O)[C@@H](NC(=O)Cc3cccs3)[C@H]2SC1; assay: (§3) Ratio of Kcat to Km for Pseudomonas aeruginosa beta-lactamase VIM-7 by spectrophotometry; method in brief: as §2
[24] = tested on: CC(C)(O/N=C(\C(=O)N[C@@H]1C(=O)N2C(C(=O)[O-])=C(C[n+]3ccccc3)CS[C@H]12)c1csc(N)n1)C(=O)O; assay: as §3; method in brief: as §2
[25] = tested on: CC1(C)S[C@@H]2[C@H](NC(=O)C(C(=O)O)c3ccccc3)C(=O)N2[C@H]1C(=O)O; assay: as §3; method in brief: as §2
[26] = tested on: CC1(C)S[C@@H]2[C@H](NC(=O)Cc3ccccc3)C(=O)N2[C@H]1C(=O)O; assay: as §3; method in brief: as §2
[27] = tested on: CC1(C)S[C@@H]2[C@H](NC(=O)[C@H](N)c3ccccc3)C(=O)N2[C@H]1C(=O)O; assay: as §3; method in brief: as §2
[28] = tested on: CC1(C)S[C@@H]2[C@H](NC(=O)[C@H](NC(=O)N3CCNC3=O)c3ccccc3)C(=O)N2[C@H]1C(=O)O; assay: as §3; method in brief: as §2
[29] = tested on: CC1(C)[C@H](C(=O)O)N2C(=O)C[C@H]2S1(=O)=O; assay: as §3; method in brief: as §2
[30] = tested on: CCN1CCN(C(=O)N[C@@H](C(=O)N[C@@H]2C(=O)N3[C@@H]2SC(C)(C)[C@@H]3C(=O)O)c2ccccc2)C(=O)C1=O; assay: as §3; method in brief: as §2
[31] = tested on: CO/N=C(\C(=O)N[C@@H]1C(=O)N2C(C(=O)O)=C(COC(C)=O)CS[C@H]12)c1csc(N)n1; assay: as §3; method in brief: as §2
[32] = tested on: CO/N=C(\C(=O)N[C@@H]1C(=O)N2C(C(=O)O)=C(COC(N)=O)CS[C@H]12)c1ccco1; assay: as §3; method in brief: as §2
[33] = tested on: CO/N=C(\C(=O)N[C@@H]1C(=O)N2C(C(=O)[O-])=C(C[N+]3(C)CCCC3)CS[C@H]12)c1csc(N)n1; assay: as §3; method in brief: as §2
[34] = tested on: CO[C@@]1(NC(=O)C(C(=O)O)c2ccc(O)cc2)C(=O)N2C(C(=O)O)=C(CSc3nnnn3C)CO[C@@H]21; assay: as §3; method in brief: as §2
[35] = tested on: CO[C@@]1(NC(=O)Cc2cccs2)C(=O)N2C(C(=O)O)=C(COC(N)=O)CS[C@@H]21; assay: as §3; method in brief: as §2
[36] = tested on: C[C@@H](O)[C@H]1C(=O)N2C(C(=O)O)=C(SCCNC=N)C[C@H]12; assay: as §3; method in brief: as §2
[37] = tested on: C[C@@H](O)[C@H]1C(=O)N2C(C(=O)O)=C(S[C@@H]3CN[C@H](C(=O)N(C)C)C3)[C@H](C)[C@H]12; assay: as §3; method in brief: as §2
[38] = tested on: C[C@@H](O)[C@H]1C(=O)N2C(C(=O)O)=C(S[C@@H]3CN[C@H](C(=O)Nc4cccc(C(=O)O)c4)C3)[C@H](C)[C@H]12; assay: as §3; method in brief: as §2
[39] = tested on: C[C@]1(Cn2ccnn2)[C@H](C(=O)O)N2C(=O)C[C@H]2S1(=O)=O; assay: as §3; method in brief: as §2
[40] = tested on: Cc1onc(-c2ccccc2Cl)c1C(=O)N[C@@H]1C(=O)N2[C@@H]1SC(C)(C)[C@@H]2C(=O)O; assay: as §3; method in brief: as §2
[41] = tested on: O=C(Cc1cccs1)N[C@@H]1C(=O)N2C(C(=O)O)=C(/C=C/c3ccc([N+](=O)[O-])cc3[N+](=O)[O-])CS[C@H]12; assay: as §3; method in brief: as §2
[42] = tested on: O=C(Cc1cccs1)N[C@@H]1C(=O)N2C(C(=O)[O-])=C(C[n+]3ccccc3)CS[C@H]12; assay: as §3; method in brief: as §2
[43] = tested on: O=C(O)[C@H]1/C(=C/CO)O[C@@H]2CC(=O)N21; assay: as §3; method in brief: as §2

Chain of Metallo-b-lactamase (Pseudomonas aeruginosa), Q840P9 (Q840P9 whole entry): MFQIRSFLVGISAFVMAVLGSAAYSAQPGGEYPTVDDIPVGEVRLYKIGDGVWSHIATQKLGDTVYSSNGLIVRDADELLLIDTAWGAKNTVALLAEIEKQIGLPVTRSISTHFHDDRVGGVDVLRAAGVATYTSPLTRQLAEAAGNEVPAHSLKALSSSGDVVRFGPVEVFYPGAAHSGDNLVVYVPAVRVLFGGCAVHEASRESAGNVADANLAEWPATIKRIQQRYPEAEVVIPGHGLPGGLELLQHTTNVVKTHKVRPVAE

For “Metallo-b-lactamase (Pseudomonas aeruginosa), Q840P9”, the Km [1] was 45 µM, the kcat [1] was 180 s⁻¹ and the Km [2] was 120 µM. It also gave a kcat [2] of 1.4 s⁻¹, a Km [3] of 84 µM and a kcat [3] of 1200 s⁻¹. It also gave a Km [4] of 17 µM, a kcat [4] of 430 s⁻¹ and a Km [5] of 15 µM. It also gave a kcat [5] of 190 s⁻¹, a Km [6] of 66 µM and a kcat [6] of 78 s⁻¹. For the same substance, the Km [7] was 740 µM, the kcat [7] was 110 s⁻¹ and the Km [8] was 26 µM. The kcat [8] was 140 s⁻¹, the Km [9] was 22 µM and the kcat [9] was 56 s⁻¹. The Km [10] was 29 µM, the kcat [10] was 16 s⁻¹ and the Km [11] was 580 µM. It also gave a kcat [11] of 5.3 s⁻¹, a Km [12] of 75 µM and a kcat [12] of 230 s⁻¹. It also gave a Km [13] of 68 µM, a kcat [13] of 10 s⁻¹ and a Km [14] of 27 µM. The kcat [14] was 100 s⁻¹, the Km [15] was 38 µM and the kcat [15] was 42 s⁻¹. The Km [16] was 28 µM, the kcat [16] was 8 s⁻¹ and the Km [17] was 2700 µM. It also gave a Km [18] of 3500 µM, a kcat [18] of 68 s⁻¹ and a Km [19] of 860 µM. The kcat [19] was 2500 s⁻¹, the Km [20] was 58 µM and the kcat [20] was 1500 s⁻¹. It also gave a Km [21] of 250 µM, a kcat [21] of 180 s⁻¹ and a Km [22] of 940 µM. The kcat [22] was 2.3 s⁻¹, the kcat/Km [23] was 4e+06 M⁻¹ s⁻¹ and the kcat/Km [24] was 12000 M⁻¹ s⁻¹. The kcat/Km [25] was 1.4e+07 M⁻¹ s⁻¹, the kcat/Km [26] was 2.5e+07 M⁻¹ s⁻¹ and the kcat/Km [27] was 1.3e+07 M⁻¹ s⁻¹. The kcat/Km [28] was 1.2e+06 M⁻¹ s⁻¹, the kcat/Km [29] was 150000 M⁻¹ s⁻¹ and the kcat/Km [30] was 5.4e+06 M⁻¹ s⁻¹. It also gave a kcat/Km [31] of 2.6e+06 M⁻¹ s⁻¹, a kcat/Km [32] of 550000 M⁻¹ s⁻¹ and a kcat/Km [33] of 9100 M⁻¹ s⁻¹. The kcat/Km [34] was 3.1e+06 M⁻¹ s⁻¹, the kcat/Km [35] was 150000 M⁻¹ s⁻¹ and the kcat/Km [36] was 3.7e+06 M⁻¹ s⁻¹. The kcat/Km [37] was 1.1e+06 M⁻¹ s⁻¹, the kcat/Km [38] was 290000 M⁻¹ s⁻¹ and the kcat/Km [39] was 19000 M⁻¹ s⁻¹. It also gave a kcat/Km [40] of 2.9e+06 M⁻¹ s⁻¹, a kcat/Km [41] of 2.6e+07 M⁻¹ s⁻¹ and a kcat/Km [42] of 720000 M⁻¹ s⁻¹. The kcat/Km [43] was 2500 M⁻¹ s⁻¹.
